Data taken from ChEMBL document CHEMBL4396890, “Synthesis, Biological Evaluation, Structure-Activity Relationship, and Mechanism of Action Studies of Quinoline-Metronidazole Derivatives Against Experimental Visceral Leishmaniasis” (J Med Chem, 2019).
Calls of active or inactive are those of the source. The calls are words filed in the database; no cut-off is given here.

Experiments:
[1] = tested on: Leishmania donovani; experiment: Antileishmanial activity against Leishmania donovani MHOM/IN/80/Dd8 amastigotes harboring luciferase reporter gene infected in mouse J774 cells at 25 uM after 48 hrs by Steady-Glo luminescence assay relative to control; assay type: functional; conditions: for inhibition at 25 µM: MHOM/IN/80/Dd8, J774, 48 h
Procedure, shortened: (§1)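 Infection of J774 macrophages with L. donovani Dd8 promastigotes at a 1:8 cell:parasite ratio. Compounds were diluted 2-fold in RPMI over 3.125–100 μM final and applied for 48 h. Amastigote inhibition was read by luciferase (RLU) or by Giemsa count of amastigotes per 100 macrophages. IC50 was from dose–response; n = 3 independent experiments done in replicate.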

[2] = tested on: Leishmania donovani; experiment: Antileishmanial activity against Leishmania donovani MHOM/IN/80/Dd8 amastigotes harboring luciferase reporter gene infected in mouse J774 cells at 50 uM after 48 hrs by Steady-Glo luminescence assay relative to control; assay type: functional; conditions: for inhibition at 50 µM: MHOM/IN/80/Dd8, J774, 48 h; procedure, shortened: as §1
[3] = tested on: Leishmania donovani; experiment: Antileishmanial activity against Leishmania donovani MHOM/IN/80/Dd8 promastigotes harboring luciferase reporter gene at 25 uM after 48 hrs by Steady-Glo luminescence assay relative to control; assay type: functional; conditions: for inhibition at 25 µM: MHOM/IN/80/Dd8, 48 h
Procedure, shortened: (§2)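 Luciferase-expressing L. donovani Dd8 promastigotes were grown at 24 °C in M199 with 10% heat-inactivated FBS and G418 20 μg/mL. They were treated at varied concentrations for 24 and 48 h, and inhibition was read as relative luminescence units versus untreated control. IC50 was from dose–response; screening values are mean ± SD of at least three experiments in duplicate.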

[4] = tested on: Leishmania donovani; experiment: Antileishmanial activity against Leishmania donovani MHOM/IN/80/Dd8 promastigotes harboring luciferase reporter gene at 50 uM after 48 hrs by Steady-Glo luminescence assay relative to control; assay type: functional; conditions: for inhibition at 50 µM: MHOM/IN/80/Dd8, 48 h; procedure, shortened: as §2
[5] = tested on: Leishmania donovani; experiment: Induction of mitochondrial potential loss in Leishmania donovani MHOM/IN/80/Dd8 promastigotes assessed as shift in red to green fluorescence at 50 uM by JC1 dye-based flow cytometry (reference value: 7.37%); assay type: functional
[6] = Selectivity index, ratio of CC50 for mouse J774 cells to IC50 for antileishmanial activity against Leishmania donovani MHOM/IN/80/Dd8 harboring luciferase reporter gene
[7] = Toxicity in BALB/c mouse infected with Leishmania donovani MHOM/IN/80/Dd8 promastigotes assessed as effect on health at 25 mg/kg, po administered once daily for 5 days measured up to 7 days post dose; assay type: organism-based; conditions: in vivo
Procedure, shortened: (§3)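 BALB/c mice (20 ± 2 g) were infected by tail-vein injection of 2 × 10^7 stationary-phase promastigotes. From day 15 they were given miltefosine 25 mg/kg orally, suspended in triple-distilled water, daily for 5 days, and killed at day 7 post-treatment. Survival, health and body weight were monitored; 5 mice per group.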

[8] = Toxicity in BALB/c mouse infected with Leishmania donovani MHOM/IN/80/Dd8 promastigotes assessed as death at 25 mg/kg, po administered once daily for 5 days measured up to 7 days post dose; assay type: organism-based; conditions: in vivo; procedure, shortened: as §3
[9] = tested on: Leishmania donovani; experiment: Antileishmanial activity against Leishmania donovani MHOM/IN/80/Dd8 promastigotes infected in BALB/c mouse assessed as reduction in parasite load in spleen at 25 mg/kg, po administered once daily for 5 days measured 7 days post dose by giemsa staining-based assay relative to control; assay type: functional; parameters: scale not given: the % may be the effect or the level left
Procedure, shortened: (§4)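 Reference-drug arm of the same infection model (BALB/c mice, 15-day infection, 2 × 10^7 promastigotes iv). Drug was suspended in triple distilled water and given orally at 25 mg/kg/day for 5 days, 5 mice per group. Hepatic and splenic burden was taken at day 7 post-treatment by Giemsa stamp smears, as LDU.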

[10] = tested on: Leishmania donovani; experiment: Antileishmanial activity against Leishmania donovani MHOM/IN/80/Dd8 amastigotes harboring luciferase reporter gene infected in mouse J774 cells after 48 hrs by Giemsa staining-based microscopic assay; assay type: functional, organism-based; conditions: MHOM/IN/80/Dd8, J774, 48 h; procedure, shortened: as §1
[11] = Toxicity in BALB/c mouse infected with Leishmania donovani MHOM/IN/80/Dd8 promastigotes assessed as reduction in body weight at 25 mg/kg, po administered once daily for 5 days measured up to 7 days post dose; assay type: organism-based; conditions: in vivo; procedure, shortened: as §3
[12] = Selectivity index, ratio of CC50 for […] Vero cells to IC50 for antileishmanial activity against Leishmania donovani MHOM/IN/80/Dd8 harboring luciferase reporter gene; assay type: toxicity
Procedure, shortened: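 J774 macrophages and Vero cells were exposed to 12.5–400 μM for 48 h, with viability by MTT. CC50 was derived, and SI was calculated as CC50 divided by anti-amastigote IC50 in each cell type.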

[13] = tested on: Leishmania donovani; experiment: Antileishmanial activity against Leishmania donovani MHOM/IN/80/Dd8 promastigotes infected in BALB/c mouse assessed as reduction in parasite load in liver at 25 mg/kg, po administered once daily for 5 days measured 7 days post dose by giemsa staining-based assay relative to control; assay type: functional; parameters: scale not given: the % may be the effect or the level left; procedure, shortened: as §4
[14] = tested on: Leishmania donovani; experiment: Antileishmanial activity against Leishmania donovani MHOM/IN/80/Dd8 amastigotes harboring luciferase reporter gene infected in mouse J774 cells after 48 hrs by Steady-Glo luminescence assay; assay type: functional, organism-based; conditions: MHOM/IN/80/Dd8, J774, 48 h; procedure, shortened: as §1
[15] = tested on: Leishmania donovani; experiment: Antileishmanial activity against Leishmania donovani MHOM/IN/80/Dd8 promastigotes infected in BALB/c mouse assessed as reduction in parasite load in spleen at 50 mg/kg, ip administered once daily for 5 days measured 7 days post dose by giemsa staining-based assay relative to control; assay type: functional; parameters: scale not given: the % may be the effect or the level left
Procedure, shortened: (§5)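 Hamster-passaged strain was transformed to promastigotes. Stationary-phase cells (2 × 10^7 in 0.2 mL PBS) were injected into the tail vein of BALB/c mice. From day 15 post-infection, mice received compound ip in 8% DMSO in PBS for 5 consecutive days, 5 mice per group. Mice were killed day 7 post-treatment. Liver and spleen burden was read from Giemsa-stained stamp smears as LDU.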

[16] = Toxicity in BALB/c mouse infected with Leishmania donovani MHOM/IN/80/Dd8 promastigotes assessed as death at 50 mg/kg, ip administered once daily for 5 days measured up to 7 days post dose; assay type: organism-based; conditions: in vivo
Procedure, shortened: (§6)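 BALB/c mice (20 ± 2 g) were infected by tail-vein injection of 2 × 10^7 stationary-phase promastigotes. At day 15 they received ip doses in 8% DMSO/PBS for 5 consecutive days and were killed at day 7 post-treatment. Survival, general health and body weight were monitored; 5 mice per group.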

[17] = tested on: Leishmania donovani; experiment: Antileishmanial activity against Leishmania donovani MHOM/IN/80/Dd8 promastigotes infected in BALB/c mouse assessed as reduction in parasite load in liver at 50 mg/kg, ip administered once daily for 5 days measured 7 days post dose by giemsa staining-based assay relative to control; assay type: functional; parameters: scale not given: the % may be the effect or the level left; procedure, shortened: as §5
[18] = Toxicity in BALB/c mouse infected with Leishmania donovani MHOM/IN/80/Dd8 promastigotes assessed as reduction in body weight at 12.5 to 200 mg/kg, ip administered once daily for 5 days measured up to 7 days post dose; assay type: organism-based; conditions: in vivo; procedure, shortened: as §6
[19] = Toxicity in BALB/c mouse infected with Leishmania donovani MHOM/IN/80/Dd8 promastigotes assessed as effect on health at 12.5 to 200 mg/kg, ip administered once daily for 5 days measured up to 7 days post dose; assay type: organism-based; conditions: in vivo; procedure, shortened: as §6
[20] = Toxicity in BALB/c mouse infected with Leishmania donovani MHOM/IN/80/Dd8 promastigotes assessed as death at 12.5 to 200 mg/kg, ip administered once daily for 5 days measured up to 7 days post dose; assay type: organism-based; conditions: in vivo; procedure, shortened: as §6
[21] = Toxicity in BALB/c mouse infected with Leishmania donovani MHOM/IN/80/Dd8 promastigotes assessed as effect on health at 50 mg/kg, ip administered once daily for 5 days measured up to 7 days post dose; assay type: organism-based; conditions: in vivo; procedure, shortened: as §6
[22] = Toxicity in BALB/c mouse infected with Leishmania donovani MHOM/IN/80/Dd8 promastigotes assessed as reduction in body weight at 50 mg/kg, ip administered once daily for 5 days measured up to 7 days post dose; assay type: organism-based; conditions: in vivo; procedure, shortened: as §6

SMILES | inhibition at 25 µM [1] [%] | inhibition at 50 µM [2] [%] | inhibition at 25 µM [3] [%] | inhibition at 50 µM [4] [%] | also measured
Cc1ncc([N+](=O)[O-])n1CCOc1cccc(-c2cc(-c3ccccc3)c3cc(Cl)ccc3n2)c1 | 38.2 | 59.2 | 41.2 | 58.2 | 
Cc1ncc([N+](=O)[O-])n1CCOc1ccc(-c2cc(-c3ccccc3)c3ccccc3n2)cc1 | 45.3 | 67.7 | 78.2 | 93.2 | 
Cc1ncc([N+](=O)[O-])n1CCOc1ccc(-c2cc(-c3ccccc3)c3cc(Cl)ccc3n2)cc1 | 34.2 | 64.4 | 45.3 | 65.8 | 
Cc1ncc([N+](=O)[O-])n1CCOc1cccc(-c2cc(-c3ccccc3)c3ccccc3n2)c1 | 31.2 | 66.4 | 43 | 63 | 
N#CC(C#N)=NNc1cccc(Cl)c1 [CARBONYL CYANIDE M-CHLOROPHENYLHYDRAZONE] |  |  |  |  | Activity [5]: 95.49%
Cc1ncc([N+](=O)[O-])n1CCOc1ccc(-c2cc(-c3ccccc3Cl)c3cc(Cl)ccc3n2)cc1 | 12.1 | 27.2 | 38.2 | 61.7 | 
Cc1ncc([N+](=O)[O-])n1CCOc1cccc(-c2cc(-c3ccccc3)c3cc([N+](=O)[O-])ccc3n2)c1 |  | 10.4 |  |  | inhibition [1]: inactive; inhibition [3]: inactive; inhibition [4]: inactive
CCCCCCCCCCCCCCCCOP(=O)([O-])OCC[N+](C)(C)C [MILTEFOSINE] | 98.3 | 99.2 | 97.2 | 99.5 | selectivity ratio [6]: 5.8; Activity [7]: Non-Toxic; Activity [8]: Non-Toxic; Activity [9]: >98%; IC50 [10]: 9.59 µM; Activity [11]: Non-Toxic; selectivity ratio [12]: 5.3; Activity [13]: >98%; IC50 [14]: 9.59 µM
Cc1ncc([N+](=O)[O-])n1CCOc1ccc(-c2cc(-c3ccccc3)c3ccc(Br)cc3n2)cc1 | 33.8 | 60.3 | 41.3 | 63.9 | 
Cc1ncc([N+](=O)[O-])n1CCOc1cccc(-c2cc(-c3ccccc3F)c3cc(Cl)ccc3n2)c1 |  | 12.1 |  |  | inhibition [1]: inactive; inhibition [3]: inactive; inhibition [4]: inactive
Cc1ncc([N+](=O)[O-])n1CCOc1ccc(-c2cc(-c3ccccc3F)c3cc(Cl)ccc3n2)cc1 | 23.4 | 63.6 | 34.4 | 59.1 | 
Cc1ncc([N+](=O)[O-])n1CCOc1cccc(-c2cc(-c3ccccc3)c3cc(Br)ccc3n2)c1 | 29.5 | 65.3 | 30.2 | 60.8 | 
c1ccc2ncccc2c1 [QUINOLINE] | 64.5 | 83.6 | 42.4 | 80.2 | Activity [7]: Non-Toxic; Activity [8]: Non-Toxic; Activity [15]: 55.2%; Activity [16]: Non-Toxic; Activity [17]: 58.2%; Activity [18]: Non-Toxic; Activity [11]: Non-Toxic; Activity [19]: Non-Toxic; Activity [20]: Non-Toxic; Activity [21]: Non-Toxic; Activity [22]: Non-Toxic
Cc1ncc([N+](=O)[O-])n1CCO [METRONIDAZOLE] | 31.2 | 68.1 | 41.3 | 62.2 | Activity [7]: Non-Toxic; Activity [8]: Non-Toxic; Activity [15]: 36.6%; Activity [16]: Non-Toxic; Activity [17]: 40.8%; Activity [18]: Non-Toxic; Activity [11]: Non-Toxic; Activity [19]: Non-Toxic; Activity [20]: Non-Toxic; Activity [21]: Non-Toxic; Activity [22]: Non-Toxic
Cc1ncc([N+](=O)[O-])n1CCOc1cccc(-c2cc(-c3ccccc3Cl)c3cc(Cl)ccc3n2)c1 |  |  | 12.3 | 26 | inhibition [1]: inactive; inhibition [2]: inactive
